High-throughput results: PubChem BioAssay, ICCB-Longwood Screening Facility, Harvard Medical School
KSHV LANA nucl: inhibitors of KSHV LANA binding to nucleosomes; FITC-LANA1-23 / chicken nucleosome fluorescence polarization; stronger effect = lower value; z-score (test concentration not listed); actives 0.3% (n = 51,000);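 active means both repeat wells score below -2 in polarization z-score versus plate sample wells, excluding overly bright wells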
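test system = FITC-LANA peptide and chicken nucleosomes | amount = 240 nM purified chicken nucleosomes (480 nM peptide binding sites), final | reagent = 50 nM FITC-LANA1-23 probe | medium = TEN-BT buffer, pH 7.5 | doses = single compound addition by pin transfer, 100 nL per well | timing = 10–45 min, room temperature | detection = fluorescence polarization | repeats = duplicate plates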
BasE inh: BasE siderophore biosynthesis inhibition; purified BasE, fluorescence polarization binding displacement; inhibition, % (test concentration not listed); actives 0.1% (n = 84,000); AID 485350; in the data active means inhibition above about 25%, passing the limit was not always enough;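 further: 0% = negative plate control signal and 100% = positive plate control signal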
Active calls of the source: *; . = not tested or not shown. The sample as a whole holds a higher share of hits than the screen did.

SMILES	KSHV LANA nucl	BasE inh
O=C(N/N=C/c1c[nH]c2ccccc12)c1cccc(O)c1	-0.36	21
CCN(C(=O)c1cn(CC)c(=O)c2cc(OC)c(OC)cc12)c1cc(C)ccc1C	0.61	-1
CCc1ccc(S(=O)(=O)N2CCn3cccc3C2c2ccc(Cl)cc2)s1 (stereo not given)	1.3	-1
Nc1nnc(-c2cccs2)c(=O)n1N	.	31*
Brc1ccc(OCCn2cnc3ccccc32)cc1	0.37	39*
CCOc1cc(-c2nn3c(-c4ccoc4C)nnc3s2)cc(OCC)c1OCC	-0.51	2
CS(=O)c1scc(-c2ccc(Cl)cc2)c1C#N (stereo not given)	0.89	29*
CCN(Cc1nc2ccccc2c(=O)[nH]1)Cc1nc2cc(C(F)(F)F)ccc2c(=O)[nH]1	.	-1
O=C1CCC(C(=O)OCN2C(=O)c3ccccc3C2=O)=NN1	.	1
Cc1cccc(OCC(=O)NC2CCCC2)c1	0.052	29*
CCc1nc2ccc(C(=O)NCCc3ccco3)cc2nc1CC	-2.2*	2
Cc1ccnc(Cl)c1N	0.036	45*
Cc1ccc(N2C(=O)NC(c3ccccc3)(C(F)(F)F)C2=O)nc1 (stereo not given)	-2.3*	2
COc1cccc(/C=N/NC(=O)COc2c(C)cccc2C)c1O	0.44	0
Cc1nccc(-c2cccc(C#N)c2)n1	0.55	2
CCOC(=O)c1ccc2nsnc2c1	0.36	0
CC1=C(C(=O)OC(C)C)C(c2ccccc2F)C(C#N)=C(N)O1 (stereo not given)	-0.17	-3
CCn1c(C(F)(F)F)nc2ccccc21	-0.35	.
O=C1CSCC(=O)N1c1ccc(Cl)cc1	-0.77	1
CC(=O)n1cc(/C=N/NC(=O)c2cccc(O)c2)c2ccccc21	0.47	28*
CCNC(=O)C1CCCN(C2=NS(=O)(=O)c3ccccc32)C1 (stereo not given)	.	0
O=C(Cc1ccc2c(c1)OCCO2)Nc1ccccc1C(=O)Nc1ccc2c(c1)OCO2	.	-4
O=C(CSc1n[nH]c(=O)[nH]c1=O)Nc1ccc(Br)cc1Br	.	-1
CCN(C(=O)c1cccc(Cl)c1)C1CCCCC1	0.75	0
C=CCn1c(C)c(/C=C/C2=CCN(C)CC2)c2ccccc21	-10	-20
SMILES	KSHV LANA nucl	BasE inh
OC(c1c(F)c(F)c(F)c(F)c1F)c1c(F)c(F)c(F)c(F)c1F	-0.56	4
CC(=O)Nc1ccc(N/C(C)=C/C(=O)c2cccnc2)cc1	-0.39	39*
O=c1oc2cc(O)ccc2c2c1CCCCC2	.	3
COc1cccc(C(=O)N2c3ccccc3C(Nc3ccccc3)CC2C)c1 (stereo not given)	.	-1
O=C(OCc1cc(Cl)cc2c1OCOC2)c1c[nH]c2ccccc12	.	-2
CCCCN(C)Cc1c(O)ccc2c(=O)c(Oc3cc(C)cc(C)c3)coc12	0.46	1
NC(=O)Cn1c2[n+](c3ccccc31)CC(O)CS2 (stereo not given)	-2.4*	0
Nc1ccc(OCC2CCCO2)cc1 (stereo not given)	0.34	-2
Cc1cc2nc3c(=O)n(C)c(=O)[nH]c3nc2cc1N=CN(C)C	-2.1*	37
Cc1c(CSC(=N)N)c(C)c(CSC(=N)N)c(C)c1CSC(=N)N	-2.9*	-3
O=c1c2ccccc2ncn1CCOc1ccc(Br)cc1	.	1
CCCCCOc1ccc(C2N=C(N)Nc3nc4ccccc4n32)cc1 (stereo not given)	.	-1
O=C(O)c1c(CN2CCN(c3ccccc3)CC2)c(O)c2ccccc2c1O	.	9
Cc1ccc(CNC(=O)CCN2N=C(c3ccccc3)CCC2=O)cc1	0.67	0
COCc1cc(C)nc(SCC(=O)c2ccc(O)c(O)c2)c1C#N	.	37*
Cn1c(=O)c2nc3ccc(N=Cc4c(O)n(Cc5ccccc5)c(=O)[nH]c4=O)cc3nc2n(C)c1=O	-2.3*	18
N#CC1=C(N)C(C#N)(C#N)C(c2ccco2)C2CN(Cc3ccccc3)CC=C12 (stereo not given)	-5.4*	28
Cc1ccc(C(=O)CSc2nc(C)cc(C)c2C#N)cc1	-1.4	0
CCC(C)Sc1nnc(N)s1 (stereo not given)	-1.3	-1
CCCCCCn1c(=O)[nH]c2nc3cc(N)c(C)cc3nc2c1=O	.	12
Nc1ccc2c(c1)C1(OCCO1)C(=O)N2	-1.3	2
CC(C)(C)C(=O)COC(=O)c1ccc2c(=O)n3c(nc2c1)CCCCC3	.	1
CN(C)c1ccc2nc3ccc(=[N+](C)C)cc-3sc2c1	-2.4*	.
O=C1NC(c2ccc(F)cc2)(C(F)(F)F)C(=O)N1Cc1ccco1 (stereo not given)	-0.98	2
CC(=O)CC(=O)[C@@]1(O)CC[C@H]2[C@@H]3C=C(C)C4=CC(=O)CC[C@@H]4[C@H]3CC[C@@]21C	0.52	-2
SMILES	KSHV LANA nucl	BasE inh
O=C(CCc1nc2ccccc2c(=O)[nH]1)Nc1ccc2c(c1)CCC2	.	28*
Cc1c(NC(C)C(=O)Nc2ccc(S(=O)(=O)N3CCOCC3)cc2)c(=O)n(-c2ccccc2)n1C (stereo not given)	.	2
O=c1[nH]c2c(s1)C=Nc1cc3ccccc3cc1N2	-2.3*	23
CCCCNS(=O)(=O)c1ccc(/C(C)=N/NC(=O)c2ccc(N)cc2)cc1	.	2
c1ccc(-c2nnc(OCC3CCCO3)c3ccccc23)cc1 (stereo not given)	.	28*
CCc1c(CSC(=N)N)csc1C	-0.085	-4
O=C1c2c(O)ccc(O)c2C(=O)c2c(NCCNCCO)ccc(NCCNCCO)c21	-9.1*	1
NC(=O)c1ccsc1NC(=O)CSc1ccccc1	0.27	-1
Cc1cc(C(=O)NCC2COc3ccccc3O2)no1 (stereo not given)	.	-1
O=C(CCN1C(=O)/C(=C\c2ccco2)SC1=S)NN1CCOCC1	2.3	-1
O=C(Nc1ccc2c(c1)oc1ccccc12)C1CCCO1 (stereo not given)	-0.43	0
Cc1ccnc(SCC(=O)N2CCc3ccccc3C2)n1	.	40*
O=C(O)c1cc(-c2ccccc2)nc2c1cnn2Cc1ccncc1	.	99*
Cn1cnc2onc(C(=O)Nc3ccc(F)cc3)c2c1=O	-1.3	1
CCC(=O)N=c1sc2cc(OC)c(OC)cc2n1CCOC	-0.084	-1
CC1CCN(S(=O)(=O)N2CCCC(C(=O)Nc3ccccc3C(=O)c3ccccc3)C2)CC1 (stereo not given)	-2.2*	0
O=C1NC2(CCCCC2)Nc2ccccc21	0.32	0
O=C1CC(=O)c2ccc3c4c(ccc1c24)C(=O)CC3=O	-0.28	27*
O=C(Oc1cccc2cccnc12)c1ccccc1	-0.04	2
Nc1nc2ncc(CNc3ccc(C(=O)N[C@H](CCC(=O)O)C(=O)O)cc3)nc2c(=O)[nH]1	-0.012	0
N#Cc1c(-c2ccc(Cl)cc2)cc[nH]c1=O	0.89	.
Cc1ccccc1OCC1=NN2C(=N)/C(=C\c3ccc(SCc4ccco4)o3)C(=O)N=C2S1	3.1	-3
CC(C)c1nc2ccc(N)cc2s1	0.51	3
Cc1ccc(NC(=O)NC(=O)CSc2nnc(C)n2C2CCCCC2)c(C)c1	.	0
CCCCn1c(=O)[nH]c2nc3cc(N=Cc4c(O)n(C)c(=O)n(C)c4=O)ccc3nc2c1=O	-0.49	3
